Compounds with a hit are over-represented: about 6.4% of the library has one in this group of screens.
H69AR inhibit: blocks growth of human H69AR lung tumor cells; AID 598; hit rate 6% among 85,000; H69AR lung tumor viability, ATP luminescence, 72 h; active compounds read low; viability, % at 10 µM;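 active means viability at or below 40%; inactive means viability above 40%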;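 further: multidrug resistant small cell line overexpressing MRP-1 efflux transporter; 100% = mean luminescence of untreated control wells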
tolC growth inh: growth inhibitors of E. coli BW25113 tolC mutant; hit rate 2.2% among 65,000; OD615; AID 573; growth inhibition, % at 10 µM (by protocol);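 active means growth inhibition at or above a cutoff equal to the mean over every tested compound plus 3 SD, cut at about 60% in these data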;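 further: growth measured after 20 h incubation at 37 °C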
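Test system: tolC-deleted E. coli BW25113; medium: LB with kanamycin 50 µg/mL; compound: single-point testing at 10 µM; incubation: 20 h compound exposure of bacteria at 37 °C; signal: OD at 615 nm; evaluation: growth inhibition in percent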
Jurkat tox 60K: cytotoxic compounds reducing Jurkat cell viability. Jurkat E6.1 viability, ATP luminescence, 48 h. inhibition, % at 4 µM. hit rate 1.2% among 56,000;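 active means inhibition above the mean inhibition of all tested compounds plus 3 SD, cut at about 28% in these data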
Ecoli WT expand: growth inhibitors of E. coli BW25113 wild type. AID 710. hit rate 0.15% among 98,000. growth inhibition, % at 100 µM. OD600 absorbance;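 active means growth inhibition above about 50% at one test dose, limit read from the data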;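 further: growth measured after 20 h incubation at 37 °C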
HUVEC inhibit: human endothelial cell proliferation inhibition; hit rate 1.1% among 86,000; HUVEC proliferation, CellTiter-Glo luminescence, 72 h; active compounds read low; viability, % at 10 µM (by protocol); AID 648;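 active means viability at or below 30%; inactive means viability above 30%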;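 further: 100% = median luminescence of DMSO-only cell control wells on each plate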
Lung fibro prol: blocks proliferation of human lung fibroblasts. LL 47 human lung fibroblast viability, ATP luminescence; active compounds read low. viability, % at 10 µM. hit rate 1.1% among 85,000. AID 719;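 active means viability at or below 50% in the single dose screen; inactive means viability above 50%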;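 further: compound exposure lasted 72 h before the ATP readout; 100% = median luminescence of untreated cell-only wells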
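material = human LL 47 lung fibroblast cells | dosing = compounds added from tenfold dosing solution, 0.1% DMSO final | timing = overnight cell rest, 72 h compound treatment at 37 °C | measured by = CellTiter-Glo luminescence measuring cellular ATP | evaluation = % viability versus median cells-only luminescence | control set = cell-only wells, no compound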
* = called active by the depositor; nt = no result given.

SMILES	H69AR inhibit	tolC growth inh	Jurkat tox 60K	Ecoli WT expand	HUVEC inhibit	Lung fibro prol
O=C(c1ccc(Br)cc1)N1CCN(S(=O)(=O)c2ccccc2)CC1	84.5	4.3	2.4	0.0	106.6	95.7
COc1cccc(-c2nc(NCC3CCCO3)c3ccccc3n2)c1O (stereo not drawn)	31.9*	2.0	nt	-9.0	72.1	84.4
Cc1nn(Cc2c(Cl)cccc2Cl)c(C)c1NC(=O)c1cc(C(C)C)on1	7.7*	15.7	44.9*	3.0	71.6	34.8*
O=[N+]([O-])c1cccc(/C=N/Nc2cc(Cl)nc(-c3ccccc3)n2)c1	nt	nt	nt	-11.0	nt	nt
O=C(NCCc1ccccc1)c1cc2sccc2n1Cc1ccccc1	71.3	nt	nt	-15.0	98.0	92.2
CC(C)c1nc(SCC(=O)Nc2ccc3c(c2)OCCO3)c2c(=O)n(C)c(=O)n(C)c2n1	31.4*	8.7	-16.3	-2.0	75.0	106.3
COc1ccc(C2c3c(oc4ccccc4c3=O)C(=O)N2c2ccccn2)cc1OC (stereo not drawn)	25.9*	8.7	3.6	nt	91.6	92.4
Oc1ccc(Br)cc1-c1cc(-c2ccccc2F)[nH]n1	55.7	15.5	nt	-14.0	82.2	80.4
Cc1ccc(-n2c3c(cc(C(=O)NCc4ccco4)c2=O)C(=O)CC(C)(C)C3)cc1	51.3	2.9	-2.3	-2.0	83.6	96.8
CCN(c1ccccc1)S(=O)(=O)c1ccc(Oc2ccc(-n3ccnc3)cc2)nc1	63.6	26.1	13.2	-6.0	74.7	48.7*
CCN(CC)c1ccc2c(Cl)c(Br)c(=O)oc2c1	11.9*	42.2	3.3	3.0	46.6	33.9*
CCCc1nc2ccccc2c(C(=O)OCC(=O)Nc2ccc(S(=O)(=O)N3CCOCC3)cc2)c1CC	5.8*	nt	nt	-6.0	65.7	78.6
Cc1cc(Nc2ccccc2)n(-c2nc3ccccc3[nH]2)n1	37.4*	95.3*	-11.7	-10.0	45.1	66.8
Clc1ccccc1CN(Cc1ccccc1)c1ncnc2nc[nH]c12	35.6*	23.0	nt	-2.0	87.3	91.2
COCCCN1C(=O)C(=O)/C(=C(/O)c2ccc(OC)cc2)C1c1cccc(OC)c1 (stereo not drawn)	nt	23.2	-0.3	-2.0	94.1	89.7
Cc1ccc(C2CC(C(F)F)n3ncc(C(=O)Nc4cnn(Cc5ccccc5C)c4)c3N2)cc1 (stereo not drawn)	13.7*	36.0	-2.3	-15.0	15.9*	62.7
CC(=Nc1cccc(C)c1)c1sc2ccccc2c1O	43.7	nt	nt	1.0	86.5	109.4
N#CC1=C(N)N(c2ccccc2)C(c2cccc([N+](=O)[O-])c2)C1(C#N)C#N (stereo not drawn)	10.1*	nt	nt	0.0	87.5	90.2
CCOc1ccc(CC(=O)Nc2c(C(=O)Nc3ccccc3)oc3ccccc23)cc1OCC	35.2*	nt	nt	-7.0	82.4	72.1
CN1CCN(C2=C(Cl)C(=O)N(C3CCCCC3)C2=O)CC1	45.2	-0.7	2.8	11.0	59.6	92.2
CCC(Sc1nc2n[nH]c(C)c2c(=N)n1-c1cc(Cl)ccc1C)C(=O)N1CCOCC1 (stereo not drawn)	15.8*	-18.2	7.6	-9.0	84.6	82.7
CC(=O)O[C@]1(C(C)=O)CC[C@H]2[C@@H]3C[C@H](C)C4=CC(=O)CC[C@]4(C)[C@H]3CC[C@@]21C	5.1*	0.0	nt	nt	102.5	90.9
CC(C)CNC(=O)CN(C1CCCCC1)S(=O)(=O)c1ccccc1	86.2	-1.8	nt	-2.0	108.6	93.3
Cc1cc(C(=O)COC(=O)c2ccccc2O)c(C)n1Cc1cccs1	nt	nt	nt	0.0	nt	nt
Cc1cc(C)c(C)c(S(=O)(=O)N2CCN(C(=O)c3cc(=O)[nH]c4ccccc34)CC2)c1C	11.7*	nt	nt	9.0	65.5	91.7
SMILES	H69AR inhibit	tolC growth inh	Jurkat tox 60K	Ecoli WT expand	HUVEC inhibit	Lung fibro prol
O=C(CC1(C(F)(F)F)OCCO1)Nc1ccc2c(c1)OCO2	92.4	-12.2	-0.9	-1.0	94.6	101.2
Cc1ccc(NC(=O)c2ccccc2)s1	95.5	54.8	6.4	77.0*	103.2	99.4
O=c1c2cc(Br)ccc2nc(-c2cccc(C(F)(F)F)c2)n1O	nt	nt	nt	63.0*	nt	nt
Oc1ccccc1-c1nc2cnccn2c1Nc1ccc2c(c1)OCCO2	79.5	nt	nt	-3.0	94.0	93.1
Cc1ccc2nc(-c3sc4nc(C)cc(C)c4c3N)[nH]c2c1	15.0*	nt	nt	nt	42.5	95.3
CCc1cc(C(=O)Cc2ccc(F)cc2)c(O)cc1O	87.1	90.9*	8.0	nt	44.9	95.0
COc1ccc(N=C2C(=Nc3ccc(OC)cc3)N(c3ccc(OC)cc3)C(=S)N2c2ccccc2)cc1	nt	nt	nt	-27.0	nt	nt
Cc1ccc2nc(-c3cccc(N)c3)[nH]c2c1	48.8	nt	nt	nt	73.1	75.2
CNC(=O)Nc1cccc(C(F)(F)F)c1	101.9	-7.0	-3.2	9.0	97.8	94.2
COc1c(N2CCN(C(=S)NCc3ccccc3)C(C)C2)c(F)cc2c(=O)c(C(=O)O)cn(C3CC3)c12 (stereo not drawn)	2.5*	nt	nt	88.0*	107.7	97.9
O=C(Cc1c[nH]c2ccccc12)NCc1ccc2c(c1)OCO2	102.9	-3.6	-0.1	12.0	82.8	91.9
CCOc1ccc(OCC)c(NC(=O)C2CCCN(S(=O)(=O)c3c(C)noc3C)C2)c1 (stereo not drawn)	19.2*	-7.8	-5.7	-7.0	78.0	81.6
COc1ccccc1N1C(=O)C2ON(c3ccccc3)C(c3ccc(N(C)C)cc3)C2C1=O (stereo not drawn)	10.6*	3.3	nt	nt	80.7	106.7
COc1ccc(-n2c(Cc3cccn3C)nnc2SCC(=O)Nc2ccc(C)c(Cl)c2)cc1	74.3	74.8*	-6.2	-18.0	71.1	86.4
COc1ccc(N2CCN(c3ncccn3)CC2)cc1	nt	nt	nt	-6.0	nt	nt
CC(C)CSc1nc2c(c(=O)[nH]c(=O)n2C)n1CC(O)COc1cccc2ccccc12 (stereo not drawn)	32.2*	-0.3	-8.4	-10.0	79.2	90.8
CCOC(=O)C1CCCN(C(=S)Nc2cc(C)cc(C)c2)C1 (stereo not drawn)	nt	nt	nt	8.0	nt	nt
CCOc1ccc(Nc2nc(Cc3nnc(SCC(=O)c4ccc(C)c(C)c4)o3)cs2)cc1	64.7	nt	nt	-8.0	79.8	91.6
CSc1ccccc1-n1nnnc1SCC(=O)Nc1cc(C)ccc1C	78.3	nt	nt	-19.0	107.3	101.2
COc1ccccc1-n1c(SCC(=O)Nc2cccc(C)c2)nc2c(c1=O)SCC2	85.1	6.0	3.9	-1.0	92.1	99.5
COC(=O)c1cccc(NC(=O)Cc2ccc(OC)cc2)c1C	98.1	nt	nt	1.0	94.5	105.9
O=C(COc1cccc(NC(=O)c2cccc([N+](=O)[O-])c2)c1)c1ccc(Br)cc1	nt	nt	nt	-7.0	nt	nt
CC1(C)Cc2c(cnn2-c2ccccc2)-c2c1c1ccccc1n2CC(O)CCl (stereo not drawn)	25.2*	nt	nt	nt	60.5	92.3
COc1cccc(C2c3c(oc4ccc(Cl)cc4c3=O)C(=O)N2c2cc(C)on2)c1OC (stereo not drawn)	6.6*	-3.0	2.3	-12.0	54.5	71.9
COc1ccc(C2C(C(=O)N3CCOCC3)CCC(=O)N2c2cc(OC)c(OC)c(OC)c2)cc1 (stereo not drawn)	94.5	-6.9	nt	-5.0	95.5	102.5
CCCCCOc1ccc(CSC(=N)N)cc1[N+](=O)[O-]	nt	nt	nt	100.0*	nt	nt
Nc1ncncc1-c1ccc([N+](=O)[O-])cc1	nt	nt	nt	78.0*	nt	nt
CCOc1cc(S(=O)(=O)NCc2ccc(OC)cc2)c(OCC)cc1-n1cnnn1	21.6*	nt	nt	-10.0	58.1	56.4
O=S(=O)(c1ccc(Cl)cc1)n1nnc2ccccc21	105.3	nt	nt	-1.0	90.3	96.2
